Measurements taken from PubChem BioAssay AID504414 (Broad Institute, 2011).
Out of some 330,000 compounds screened, about 55 (0.02%) were called active.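 How the source made its calls: active means highest replicate inhibition of at least 40%; inactive means the rest.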 Many of the other results were omitted from the sample, so actives are more common in it than they were.

target: Golgi-associated PDZ and coiled-coil motif-containing protein (Homo sapiens) (UniProt Q9HD26); assay: disruption of CAL PDZ-reporter peptide interaction – biochemical, fluorescence polarization, Cer-tagged CAL PDZ, HTS, primary screen (AID 504414); settings: purified CAL PDZ, TMR-peptide fluorescence polarization, 1 h; at 20 µM; active compounds read high;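 further: plate controls were DMSO neutral control wells for no effect and unlabeled competitor peptide control wells for full effect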
Method in brief: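 Material: tagged CAL PDZ domain; buffer or medium: 25 mM sodium phosphate pH 7.4, 150 mM NaCl, TCEP, IgG, Thesit; compound dosing: single point, 20 µM; schedule: 1 h incubation at room temperature before polarization reading; measured by: FP readout, S and P plane fluorescence; read-out basis: percent inhibition from loss of millipolarization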

inhibition, inactive:
Cc1ccc(S(=O)(=O)N(CC(O)CN2C(=O)NC(C)(C)C2=O)c2cccc([N+](=O)[O-])c2)cc1 (centres undefined) -1.82%
Cc1ccnc(NC(=O)C2CCN(S(=O)(=O)c3c(C)c(C)cc(C)c3C)CC2)c1 -2.34%
COc1ccc2c(c1)c(=Cc1ccc(N(C)C)cc1)c1cc(-c3ccccc3)[n+](C)n12 32%
CCOC(=O)C(C)n1cnc2scc(-c3ccc(C)c(C)c3)c2c1=O (centres undefined) -1.15%
COc1ccccc1C1C(C(N)=O)=C(C)Nc2nc(CCCO)nn21 (centres undefined) -0.498%
CC(=O)CCS(=O)(=O)c1ccc(C)c(C)c1 0.503%
CCOc1ccccc1-n1c(SCC(=O)N2CCCC2)nnc1-c1ccoc1C -1.83%
CCOCCCN(C)C1CCN(C(=O)c2oc3ccccc3c2NC(=O)Cc2cccc([N+](=O)[O-])c2)CC1 -0.742%
Cc1nc(-c2ccccc2)sc1-c1nnc(C2CC2)o1 -0.361%
CC1CCCN(S(=O)(=O)c2ccc(-c3ccc(=O)[nH]n3)o2)C1 (centres undefined) -2.4%
NC1=NC(=O)C(Cc2cccc(Cl)c2Cl)S1 (centres undefined) 1.03%
O=C(Nc1ccc2c(c1)nc1n2CCCCC1)c1cc(S(=O)(=O)N2CCOCC2)ccc1Cl -2.81%
O=C(/C=C/Nc1ccc(S(=O)(=O)Nc2cnc3ccccc3n2)cc1)c1cccnc1 -1.99%
CCCc1nc2scc(-c3ccc(C)cc3)c2c(=O)n1N -1.81%
Cc1ccc(NC(=O)C2CC2c2ccccc2)cc1 (centres undefined) -0.307%
O=C1CS(=O)CN1c1ccc(Oc2ccccc2)cc1 (centres undefined) -2.68%
O=c1c2ccccc2cnn1Cc1n[nH]c(=S)n1-c1ccccc1F 0.871%
COc1ccccc1N1CCN(CC(=O)NCCc2ccc(S(N)(=O)=O)cc2)CC1 1.11%
COc1ccccc1C(=O)NCCC(=O)NC1=NCCS1 0.112%
Cc1cc(C)c(C#N)c(Nc2cccc(Br)c2)n1 -0.811%
CCC(C(=O)NC1CCCCC1)N(C(=O)c1snc(C(N)=O)c1N)c1ccc(OC)cc1OC (centres undefined) -1.96%
CSCC[C@H](NC(=O)NCc1cccs1)C(=O)O 1.04%
Cc1ccc(CNC(=O)C(=O)c2cn(CC(=O)N3CCOCC3)c3ccccc23)cc1 -0.774%
O=C(Cc1ccc(NC(=O)C2CCCN(C(=O)CCc3ccccc3)C2)cc1)Nc1ccc(C(=O)N2CCOCC2)cc1 (centres undefined) -1.16%
